Data: ChEMBL document CHEMBL1208735, “6-(4'-Aryloxy-phenyl)vinyl-1,2,4-trioxanes: a new series of orally active peroxides effective against multidrug-resistant Plasmodium yoelii in Swiss mice” (2010)
Calls of active or inactive are those of the source. No cut-off for these calls is given here.

What was measured:
[1] = tested on: Plasmodium yoelii nigeriensis; assay: Antimalarial activity against multi drug-resistant Plasmodium yoelii nigeriensis infected in Swiss mice (Mus musculus) assessed as suppression of parasitaemia level at 96 mg/kg, perorally daily for 4 days; type: functional; details: route oral
In short: (§1)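 Swiss mice (25 ± 1 g) infected day 0 with 1×10^6 parasitized RBC of multidrug-resistant P. yoelii nigeriensis. Groups of five dosed orally in groundnut oil (0.1 ml per dose), days 0–3, two divided doses daily. Parasitaemia read from thin blood smears on day 4 as % suppression. 100% means no parasites seen in 50 oil-immersion fields. β-Arteether was the positive control.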

[2] = tested on: Plasmodium yoelii nigeriensis; assay: Antimalarial activity against multi drug-resistant Plasmodium yoelii nigeriensis infected in Swiss mice (Mus musculus) assessed as protection of patent infection at 48 mg/kg, perorally daily for 4 days measured after 28 days; type: functional, organism-based; set-up: dose 48 mg/kg
In short: (§2)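 Colony-bred Swiss mice (25 ± 1 g) inoculated day 0 with 1×10^6 parasitized RBC of P. yoelii nigeriensis (resistant to chloroquine, mefloquine, halofantrine). Five mice per dose. Oral dosing in groundnut oil, 0.1 ml per dose, days 0–3, given as two divided doses daily. Thin blood smears read through day 28. Mice without patent infection by day 28 scored cured, expressed as cured/treated.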

[3] = tested on: Plasmodium yoelii nigeriensis; assay: Antimalarial activity against multi drug-resistant Plasmodium yoelii nigeriensis infected in Swiss mice (Mus musculus) assessed as suppression of parasitaemia level at 48 mg/kg, perorally daily for 4 days; type: functional; details: route oral; in short: as §1
[4] = tested on: Plasmodium yoelii nigeriensis; assay: Antimalarial activity against multi drug-resistant Plasmodium yoelii nigeriensis infected in Swiss mice (Mus musculus) assessed as suppression of parasitaemia level at 24 mg/kg, perorally daily for 4 days; type: functional; details: route oral; in short: as §1
[5] = tested on: Plasmodium yoelii nigeriensis; assay: Antimalarial activity against multi drug-resistant Plasmodium yoelii nigeriensis infected in Swiss mice (Mus musculus) assessed as protection of patent infection at 96 mg/kg, perorally daily for 4 days measured after 28 days; type: functional, organism-based; set-up: dose 96 mg/kg; in short: as §2
[6] = tested on: Plasmodium yoelii nigeriensis; assay: Antimalarial activity against multi drug-resistant Plasmodium yoelii nigeriensis infected in Swiss mice (Mus musculus) assessed as protection of patent infection at 24 mg/kg, perorally daily for 4 days measured after 28 days; type: functional, organism-based; set-up: dose 24 mg/kg; in short: as §2

SMILES | Activity [1] | Activity [2] | Activity [3] | Activity [4] | Activity [5] | Activity [6]
C=C(c1ccc(Oc2ccc(-c3ccccc3)cc2)cc1)C1COC2(OO1)C1CC3CC(C1)CC2C3 (stereo unspecified) | 100% |  |  |  |  | 
CCO[C@H]1O[C@@H]2O[C@@]3(C)CC[C@H]4[C@H](C)CC[C@@H]([C@H]1C)[C@@]24OO3 [ARTEMOTIL] |  | Active | 100% | 100% |  | 
C=C(c1ccc(Oc2ccc3ccccc3c2)cc1)C1COC2(OO1)C1CC3CC(C1)CC2C3 (stereo unspecified) | 100% |  |  |  |  | 
C=C(c1ccc(Oc2cccc3ccccc23)cc1)C1COC2(OO1)C1CC3CC(C1)CC2C3 (stereo unspecified) | 93.15% |  |  |  | inactive | 
C=C(c1ccc(Oc2ccc(-c3ccccc3)cc2)cc1)C1COC2(CCCC2)OO1 (stereo unspecified) | 100% | inactive | 100% |  | Active | 
C=C(c1ccc(Oc2ccccc2)cc1)C1COC2(CCCCC2)OO1 (stereo unspecified) | 100% |  |  |  |  | 
C=C(c1ccc(Oc2cccc3ccccc23)cc1)C1COC2(CCCCC2)OO1 (stereo unspecified) | 92.81% |  |  |  | inactive | 
C=C(c1ccc(Oc2ccccc2)cc1)C1COC2(CCCC2)OO1 (stereo unspecified) | 100% |  |  |  |  | 
C=C(c1ccc(Oc2ccccc2)cc1)C1COC2(OO1)C1CC3CC(C1)CC2C3 (stereo unspecified) | 100% |  |  |  |  | 
C=C(c1ccc(Oc2ccc(-c3ccccc3)cc2)cc1)C1COC2(CCCCC2)OO1 (stereo unspecified) | 84.39% |  |  |  | inactive | 
C=C(c1ccc(Oc2ccc3ccccc3c2)cc1)C1COC2(CCCCC2)OO1 (stereo unspecified) | 100% |  |  |  |  | 
C=C(c1ccc(Oc2ccc3ccccc3c2)cc1)C1COC2(CCCC2)OO1 (stereo unspecified) | 100% | Active | 100% | 100% | Active | inactive
C=C(c1ccc(Oc2cccc3ccccc23)cc1)C1COC2(CCCC2)OO1 (stereo unspecified) | 100% | Active | 100% | 100% | Active | inactive
